Source: PubChem
MLL AF4-AF9 inh: MLL-AF4/AF9 protein interaction inhibition. P42568. AlphaScreen, biotin-AF4 peptide binding to FLAG-AF9. inhibition, % at 10 µM. 350,000 tested, 0.47% active. AID 651704;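 active = every replicate reaching a set inhibition limit, whatever the replicate mean, cut at about 25% in these data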;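 note: 0% = plate neutral control median and 100% = total signal loss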
FN deposition inh: fibronectin deposition inhibition. AH1F fibroblasts, Alexa488-fibronectin deposition fluorescence, overnight. inhibition, % at 12.6 µM. 350,000 tested, 0.086% active. AID 743247;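 active = mean inhibition across replicates of 30% or more, regardless of how many single replicates reach that level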;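 note: positive control wells lacked labelled fibronectin entirely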
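material = AH1F fibroblast monolayer depositing Alexa488-labelled fibronectin into matrix | amount = 10000 AH1F cells/well | buffer or medium = DMEM plus 2% serum, read in PBS | incubation = 1 h cell adhesion before compound, then overnight fibronectin incubation | detection = fluorescence at 485 nm excitation, 525 nm emission | evaluation = percent inhibition as loss of matrix-bound fibronectin fluorescence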
PDI inh: PDI (human) enzyme inhibition; inhibition, % at 10 µM; PDI insulin aggregation turbidity, A650, 90 min; P07237; 350,000 tested, 0.052% active; AID 588391;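 active = mean inhibition across replicates of 30% or more, whatever share of single replicates reach that level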
SIRT5 block: sirtuin-5 (human) deacylase inhibition; Purified SirT5, succinyl-peptide AMC, trypsin-coupled fluorescence; Q9NXA8; 330,000 tested, 1.1% active; inhibition, % at 15 µM; in the data active = inhibition above about 15%
Target sequence (Q9NXA8 whole entry, looked up): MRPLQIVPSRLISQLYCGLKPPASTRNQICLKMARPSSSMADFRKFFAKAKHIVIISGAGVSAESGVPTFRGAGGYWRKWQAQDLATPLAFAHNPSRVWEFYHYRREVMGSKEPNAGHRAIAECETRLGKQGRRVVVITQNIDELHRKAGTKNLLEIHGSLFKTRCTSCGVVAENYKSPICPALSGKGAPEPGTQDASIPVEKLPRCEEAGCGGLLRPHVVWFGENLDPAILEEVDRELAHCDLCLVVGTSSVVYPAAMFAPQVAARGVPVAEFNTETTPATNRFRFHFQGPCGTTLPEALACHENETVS
ERp5 block: ERp5 (human) disulfide isomerase inhibition; 350,000 tested, 0.05% active; ERp5 insulin aggregation, absorbance 650 nm, 90 min; inhibition, % at 9.99 µM; Q15084;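 active = mean replicate inhibition above about 25%, with every replicate also reaching it, limit read from the data, passing the limit was not always enough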
An asterisk follows results filed as active; ? = inconclusive; . = no result given. An excerpt weighted towards active compounds, which were near 1.3% of everything screened.

SMILES	MLL AF4-AF9 inh	FN deposition inh	PDI inh	SIRT5 block	ERp5 block
COC(=O)[C@@H]1[C@@H](CO)[C@@H]2Cn3c(ccc(-c4ccccc4F)c3=O)[C@@H]2N1Cc1ccncc1	-17	.	.	-1	-2
O=C(NCCc1csc(-c2cccnc2)n1)c1c(F)cccc1F	?	-10	11	8	-3
O=C(NCc1cccs1)c1ccc2sc([C@@H]3O[C@H](CO)[C@H](O)[C@H](O)[C@H]3O)nc2c1	-1	-1	-2	2	4
O=C1CCC(C(=O)N2CCC(CO)CC2)CN1Cc1ccc(Cl)cc1 (stereo unspecified)	-1	.	-2	0	-1
CC(=O)c1cccc(S(=O)(=O)NCC(C)(C)N2CCOCC2)c1	0	1	-1	16*	2
CCCC#Cc1ccc2c(c1)O[C@@H](CN(C)C(=O)Nc1ccccc1F)[C@H](C)CN([C@H](C)CO)S2(=O)=O	5	5	.	20*	4
CC1CN(C(=O)COc2ccc3ccccc3c2)CC(C)O1 (stereo unspecified)	-6	.	-2	.	7
CC(=O)c1cc(-c2ccc(F)cc2)n(CCC(=O)NC(C)(C)C)c1C	2	16	-12	20*	7
O=C(Nc1nc(=O)c2ccccc2s1)c1ccc(Cl)cc1	.	.	-6	.	.
Cc1cc(/C=N/N2CCN(C)CC2)c(C)n1-c1ccc(Cl)cc1	48*	-4	19	3	1
Cc1ccc(S(=O)(=O)Nc2cccc3cccnc23)c([N+](=O)[O-])c1	-1	34*	14	1	1
CC1=C(C(=O)N(C)C)CC(CC(=O)NCCN2CCOCC2)C(=O)N1CCCN1CCCC1=O (stereo unspecified)	-6	2	.	-2	3
CCN1CCN(c2cc(C)c3cc(NC(=S)N4CCN(c5ccccc5F)CC4)ccc3n2)CC1	5	4	6	-4	4
Cc1ccc(C)c(NC(=O)CSc2sc3c(O)cc(=O)[nH]c3c2C#N)c1	2	-6	2	4	3
NC(=O)CCn1c(C(=O)c2cc(Cl)c(N)c(Cl)c2)c2ccccc2[n+]1[O-]	0	7	-4	-2	0
C[C@H](CO)N1C[C@H](C)[C@@H](CN(C)C(=O)C2CC2)Oc2cc(/C=C/c3ccccc3)ccc2S1(=O)=O	7	10	.	13	2
C[C@@]12C(=O)OC(=O)[C@]1(C)C1CCC2O1	-3	41*	-6	-2	6
CCC(=O)N1CC2(CCN(Cc3ccc(Cl)cc3)CC2)c2c([nH]c3cc(OC)ccc23)[C@H]1CO	32*	.	.	.	.
O=C1OCCOC2CCCc3oc(C4=CCCCC4)c1c32 (stereo unspecified)	-4	4	.	33*	4
COc1ccc(C2=Nn3c(nnc3-c3ccccc3F)SC2)cc1OC1CCOC1 (stereo unspecified)	6	4	-2	.	7
C[C@H]1CN([C@@H](C)CO)C(=O)c2cc(C#CCC3CCCC3)cnc2O[C@H]1CN(C)C(=O)c1cnccn1	-6	-12	.	24*	-10
NC(=O)c1c(NC(=O)c2ccc([N+](=O)[O-])o2)sc2c1CCCC2	1	4	-1	0	1
CCc1noc(C)c1C(=O)Nc1nc(-c2cccs2)cs1	-1	8	1	15*	1
CC(C)CC#Cc1ccc2c(c1)O[C@@H](CN(C)C(=O)NC1CCCC1)[C@H](C)CN([C@H](C)CO)S2(=O)=O	6	7	.	25*	8
COc1cccc(C(=O)Nc2nnc(-c3ccc(Cl)cc3)o2)c1	10	4	-28	.	-7
SMILES	MLL AF4-AF9 inh	FN deposition inh	PDI inh	SIRT5 block	ERp5 block
Brc1ccc(N/N=C(/N=Nc2nn[nH]n2)c2ccccc2)cc1	41*	10	6	9	4
CCOc1ccc(OCC(=O)OCC(=O)N2CCN(S(=O)(=O)c3ccc(C)cc3C)CC2)cc1	-5	.	-5	-5	0
CCC(=O)Nc1ccc2c(c1)OC[C@@H](C)N(Cc1ccccn1)C[C@@H](C)[C@@H](OC)CN(C)C2=O	-1	-1	.	15*	6
COc1ccc(-c2ccc3c(c2)[C@H]2[C@H](CCN2C(=O)c2ccccc2F)[C@H](CO)N3C)cc1	.	2	.	.	.
CN1[C@H](C(=O)NC2CCCCC2)[C@@H](CO)[C@@H]2Cn3c(ccc(-c4cccc(F)c4)c3=O)[C@@H]21	0	.	.	16*	-7
CC(C)NC(=O)Nc1ccc2c(c1)C(=O)N([C@@H](C)CO)C[C@@H](C)[C@H](CN(C)Cc1ccc(C(F)(F)F)cc1)OCCCC[C@@H](C)O2	5	12	.	17*	1
O=C1NC[C@H](Cc2ccccc2)N(C[C@H]2CCCN2C[C@H](Cc2ccccc2)N2C[C@H](Cc3ccc(O)cc3)N(CCc3ccccc3)C(=O)C2=O)C1=O	-1	9	42*	0	-4
CC(C)Oc1ccc(C(CCNCc2ccc(O)cc2)c2ccccc2)cc1 (stereo unspecified)	16	3	8	-4	0
C[n+]1ccc(/C=C/c2c[nH]c3ccc(F)cc23)cc1	2	-13	-13	26*	2
Cc1ccccc1OCC(=O)NCCNC(=O)c1ccccn1	-5	-6	-3	30*	0
OCCSc1nc(-c2cccnc2)nc2ccccc12	.	-3	1	.	.
O=C1c2c(O)cc(O)cc2O[C@@]12c1c(cc(O)c3c1O[C@H](c1ccc(O)cc1)[C@@H](O)C3)O[C@@H]2c1ccc(O)cc1	.	3	41*	.	0
Nc1c(/C=C2/C=CC(=O)C(O)=C2)c(=O)nc2sc(CC(=O)N3CCCCC3)nn12	-1	-7	3	43*	5
O=S(=O)(c1cccc(NC(=S)N2CCN(c3cccc(Cl)c3)CC2)c1)C(F)F	0	-5	-7	-2	-3
Cc1c(C(=O)N(Cc2ccc(N(C)C)cc2)C2CCS(=O)(=O)C2)oc2ccccc12 (stereo unspecified)	61*	-10	7	0	3
CSCCC(NC(=O)c1ccccc1Cl)C(=O)NNC(=O)c1csc(N2CCOCC2)n1 (stereo unspecified)	0	-1	-4	0	0
C#CCOCCOCCOCCNc1nc(N2CCN(C(=O)[C@H](CCCN=C(N)N)n3cc(C(N)[C@@H](C)CC)nn3)CC2)nc(N2CCN(C(=O)[C@H](CC(N)=O)n3cc([C@@H](N)CC(N)=O)nn3)CC2)n1 (stereo partly specified)	25*	-14	18	-7	-6
C[C@H](CO)N1C[C@H](C)[C@@H](CN(C)Cc2ccccc2)Oc2c(NC(=O)Nc3ccc4c(c3)OCO4)cccc2C1=O	6	.	.	1	-2
C[C@H](CO)N1C[C@H](C)[C@H](CN(C)Cc2cccc(C(F)(F)F)c2)OCc2ccccc2-c2ccccc2C1=O	2	-18	.	20*	3
Cc1ccc(NC(=O)COc2cccc(/C=C3\SC(=S)N(CCC(=O)O)C3=O)c2)cc1Cl	-6	-20	-1	27*	-2
Cc1noc(C)c1S(=O)(=O)Nc1ccc2c(c1)C(=O)N([C@@H](C)CO)C[C@H](C)[C@@H](CN(C)Cc1ccc(C(F)(F)F)cc1)OCCCC[C@@H](C)O2	1	.	.	25*	1
